Measured values collected from several papers.
Protocols differ between the studies behind these lines.
rep main protease: Replicase polyprotein 1ab, main protease (rep, Severe acute respiratory syndrome coronavirus 2, UniProt P0DTD1)
ADRA1A: Alpha-1A adrenergic receptor (ADRA1A, Homo sapiens, UniProt P35348)
MAL12: Alpha-glucosidase MAL12 (MAL12, Saccharomyces cerevisiae S288c, UniProt P53341)

SMILES | target | read-out | mode | technique | tested at | endpoint | result
COc1ccc(-c2cc(=O)c3c(O)cc(OC)cc3o2)cc1 | rep main protease | enzyme activity | inhibitor | – | 10 µM | inhibition | 3.99%
O=c1c(O)c(-c2ccc(O)cc2)oc2c(O)c(O)cc(O)c12 | rep main protease | enzyme activity | inhibitor | – | – | kinact | 0.000152 s⁻¹
COc1cc(O)c2c(c1)O[C@H](c1ccccc1)CC2=O | rep main protease | enzyme activity | inhibitor | – | 100 µM | inhibition | 7.82%
[2H]c1c([2H])c([C@]2([2H])CCCN2C(=O)C(C)(C)Oc2ccc3cn[nH]c3c2)c([2H])c([2H])c1C([2H])([2H])[2H] | Focal adhesion kinase 1 (PTK2, Homo sapiens, UniProt Q05397) | binding | – | competition with immobilised ligand | 1 µM | remaining binding | 75%
COc1cc(O)c2c(=O)cc(-c3ccccc3)oc2c1 | rep main protease | enzyme activity | inhibitor | – | 10 µM | inhibition | 2.12%
CC(C)CC(=O)OC[C@H]1O[C@@](C#N)(c2ccc3c(N)ncnn23)[C@H](O)[C@@H]1O | ADRA1A | cell-free assay | – | – | 20 µM | inhibition | 3%
CCc1ccc(N2C(=O)/C(=C3/C(=O)N(C)c4ccc(Cl)cc43)NC2=S)cc1 | MAL12 | enzyme activity | inhibitor | absorbance | 200 µM | inhibition | 62.1%
COc1cc2c(cc1OC)-c1c(OC)c(OC)cc3c1[C@H](C2)N(C)CC3 (racemic) | ADRA1A | ligand displacement | – | radioligand | 10 µM | inhibition | 69%
CN1CCC[C@H]1c1cccnc1 | ADRA1A | ligand displacement | – | – | 50 µM | inhibition | -6.17%
O=C(O[C@@H]1Cc2c(O)cc(O)cc2O[C@@H]1c1ccc(O)c(O)c1)c1cc(O)c(O)c(O)c1 | rep main protease | enzyme activity | inhibitor | – | – | kinact/KI | 9.76 M⁻¹ s⁻¹
CN1C(=O)/C(=N\Nc2ncc(-c3cc4ccccc4oc3=O)s2)c2cc(Cl)ccc21 | MAL12 | enzyme activity | inhibitor | absorbance | 25 µM | inhibition | 17.4%
O=C(O)c1cc(O)c(O)c(O)c1 | rep main protease | enzyme activity | inhibitor | – | – | kinact | 0.00079 s⁻¹
COc1cc2cc3c4c(cc(OC)c(OC)c4c2cc1OC)CCN3C | ADRA1A | ligand displacement | – | radioligand | 10 µM | inhibition | 19%
CN1C(=S)N(c2ccccc2)C(=O)/C1=C1/C(=O)N(C)c2ccc(Cl)cc21 | MAL12 | enzyme activity | inhibitor | absorbance | 25 µM | inhibition | 11.9%
c1cncc([C@@H]2CCCN2)c1 | ADRA1A | ligand displacement | – | – | 50 µM | inhibition | -8.12%
